Published values collected from several papers.
Each line is one published result; the experiments were not run side by side. pIC50: −log10 of the molar value.
Read-out: cell growth or viability

SMILES | cell line | technique | concentration | time | endpoint | result
Cc1cc(C)cc(COc2cc3c(cc2OCc2cc(C)cc(C)c2)C2CC(O)(Cc4cn(CCOCCOCCOCCNC(=O)CNc5cccc6c5C(=O)N(C5CCC(=O)NC5=O)C6=O)nn4)CC(C)N2CC3)c1 (stereo not drawn) | ASPC1 | MTT |  |  | pIC50 | 5.49
COC(C)(C)CCC[C@](C)(O)[C@H]1CC[C@]2(C)[C@@H]1[C@H](O)C[C@@H]1[C@@]3(C)CC[C@H](O)C(C)(C)[C@@H]3CC[C@]12C | NCI-H358 | MTT |  | 72 h | IC20 | 4.48 µM
C=CS(=O)(=O)Nc1ccc(Cn2cc(C[C@@]3(O)C[C@@H]4c5cc(OCc6cc(C)cc(C)c6)c(OCc6cc(C)cc(C)c6)cc5CCN4[C@@H](C)C3)nn2)cc1 | ASPC1 | MTT |  |  | pIC50 | 6.08
CCCCCCCCCCCCCCCCOP(=O)([O-])OCC[N+](C)(C)C | HaCaT | MTS | 20 µM | 24 h | inhibition | 45.5%
COc1ccc(-c2ccc(-c3ccc(C(=N)N)nc3)s2)cc1Cl | SNB-19 | SRB |  |  | GI50 | 1700 nM
C[C@@H](Oc1cc(-c2cnn(C3CCNCC3)c2)cnc1N)c1c(Cl)ccc(F)c1Cl | KARPAS-299 | MTT | 0.2 µg/mL | 72 h | inhibition | 75.5%
COc1cccc(Oc2ccccc2NC(=O)CNC(=O)c2cccc3ccccc23)c1 | SNB-19 | SRB |  | 48 h | GI50 | 617 nM
Cc1cc(C)cc(COc2cc3c(cc2OCc2cc(C)cc(C)c2)C2CC(O)(Cc4cn(CCOCCOCCOCCNC(=O)CNc5ccc6c(c5)C(=O)N(C5CCC(=O)NC5=O)C6=O)nn4)CC(C)N2CC3)c1 (stereo not drawn) | ASPC1 | MTT |  |  | pIC50 | < 5.30
COc1cc(Nc2nccc(-c3cnn4nc(OC)ccc34)n2)cc(C(F)(F)F)c1 | ASPC1 | ATP luminescence |  |  | pIC50 | 6.01
COC(=O)c1c(C)ncn1CC(c1c[nH]c2ccccc12)c1c[nH]c2ccccc12 | HaCaT | MTS | 20 µM | 24 h | inhibition | 9.7%
Cc1cc(Nc2ncc(Cl)c(Nc3ccccc3S(=O)(=O)C(C)C)n2)c(OC(C)C)cc1C1CCNCC1 | KARPAS-299 | MTT | 0.02058 µg/mL | 72 h | inhibition | 22.4%
C/C=C/C(=O)Nc1ccc(CCn2cc(C[C@@]3(O)C[C@@H]4c5cc(OCc6cc(C)cc(C)c6)c(OCc6cc(C)cc(C)c6)cc5CCN4[C@@H](C)C3)nn2)cc1 | ASPC1 | MTT |  |  | pIC50 | 6.06
CCc1ncn(CC(c2c[nH]c3ccc(C)cc23)c2c[nH]c3ccc(C)cc23)c1C(=O)OC | HaCaT | MTS | 20 µM | 24 h | inhibition | 23%
Cc1cc(C)cc(COc2cc3c(cc2OCc2cc(C)cc(C)c2)C2CC(O)(Cc4cn(CCCCCCOc5ccc6c(c5)C(=O)N(C5CCC(=O)NC5=O)C6=O)nn4)CC(C)N2CC3)c1 (stereo not drawn) | ASPC1 | MTT |  |  | pIC50 | 6.05
CC(C)C[C@H](NC(=O)[C@H](Cc1ccccc1)NC(=O)c1cnccn1)B(O)O | HEC-1-A | ATP luminescence |  |  | pIC50 | 7.77
